Results from publication PMC6460348 (ChemistryOpen, 2019).

Target: wild type XIAP‐BIR1 (Homo sapiens, UniProt P98170)
Experiment: MicroScale Thermophoresis
Format: binding
Procedure, shortened: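 Human XIAP-BIR1 domain (wild type, or R62S, D71A, R82S or V86E point mutant made by site-directed mutagenesis), expressed from pET28b and purified. Lysines were covalently dye-labelled, and protein was held at 100 nM. Test compound was added as a two-fold series, final 30 nM–1.0 mM or 300 nM–10 mM. Assay at 24 °C in 50 mM Tris-HCl pH 8, 200 mM NaCl, 10 % glycerol, 10 mM DTT, 0.05 % Tween20, with 20 % LED and medium MST power. Kd was fitted from unbound/bound response values.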

Sequence of wild type XIAP‐BIR1 (P98170 10-99 limits assumed): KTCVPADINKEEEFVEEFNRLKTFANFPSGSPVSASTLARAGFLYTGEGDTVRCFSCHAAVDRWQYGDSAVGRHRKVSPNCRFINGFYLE

Kd: 612 ± 109 µM
Structure (SMILES): Cc1ccc(C(=O)Nc2ccc(S(=O)(=O)O)c3cc(S(=O)(=O)O)cc(S(=O)(=O)O)c23)cc1NC(=O)c1cccc(NC(=O)Nc2cccc(C(=O)Nc3cc(C(=O)Nc4ccc(S(=O)(=O)O)c5cc(S(=O)(=O)O)cc(S(=O)(=O)O)c45)ccc3C)c2)c1 [Suramin]
